In publication PMC4431436 (Oncology Reports, 2015):
Entries after “also recorded” stand apart in the source; their conditions may differ. Read-outs that look alike come from different tables or passages of the source.

Legend:
[1] = approximately; cited from earlier work
metastatic melanoma [2] = details: intravenously twice weekly; stage IV or unresectable stage III; cited from earlier work
[3] = body weight of mice injected with B16F10 melanoma; format: in vivo, B6D2F1 hybrid female mice; details: 100 and 300 mg/kg, p.o., b.i.d., over the study duration
[4] = tested on: B16F10-luc melanoma cells; assay: bioluminescent imaging of de novo lung metastasis, B16F10-luc melanoma model; format: in vivo, (nu/nu) female mice
In short: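 8-week-old nu/nu females got 2.5×10⁵ G418-selected luciferase-expressing B16F10 cells i.v. From day 1, saline or test compound 300 mg/kg p.o. b.i.d. for two weeks; n=10/group. Imaged on days 0, 3, 8, 11 and 15 under 2.5% isoflurane after D-luciferin 90 mg/kg i.p. Total flux (photons/s) taken in head, lung and abdomen ROIs, dorsal and ventral. Then ex vivo lung imaging and surface colony counts. Mean ± SEM.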

human integrin αvβ5 = assay: cell adhesion assay, HeK293 overexpressing αvβ5 to vitronectin; format: cell-based; details: relative to αvβ3-mediated adhesion
In short: (§1)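 Stably transfected HEK293 cells overexpressing a human integrin, 25×10³ cells/well, attached for 2 h at 37°C in a humidified incubator, with or without increasing concentrations of test compound. Wells were coated with vitronectin (αvβ3, αvβ5), fibrinogen (αIIbβ3) or fibronectin (α5β1). Non-attached cells were washed off. Attached cells were quantified by colorimetric hexosaminidase activity against a per-line standard curve; mean of triplicates.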

[5] = target: purified murine αvβ3 integrin (Mus musculus, UniProt O54890+P43406); assay: 3H-MK-0429 binding assay with purified receptor
Sequence of purified murine αvβ3 integrin (P43406 31-885): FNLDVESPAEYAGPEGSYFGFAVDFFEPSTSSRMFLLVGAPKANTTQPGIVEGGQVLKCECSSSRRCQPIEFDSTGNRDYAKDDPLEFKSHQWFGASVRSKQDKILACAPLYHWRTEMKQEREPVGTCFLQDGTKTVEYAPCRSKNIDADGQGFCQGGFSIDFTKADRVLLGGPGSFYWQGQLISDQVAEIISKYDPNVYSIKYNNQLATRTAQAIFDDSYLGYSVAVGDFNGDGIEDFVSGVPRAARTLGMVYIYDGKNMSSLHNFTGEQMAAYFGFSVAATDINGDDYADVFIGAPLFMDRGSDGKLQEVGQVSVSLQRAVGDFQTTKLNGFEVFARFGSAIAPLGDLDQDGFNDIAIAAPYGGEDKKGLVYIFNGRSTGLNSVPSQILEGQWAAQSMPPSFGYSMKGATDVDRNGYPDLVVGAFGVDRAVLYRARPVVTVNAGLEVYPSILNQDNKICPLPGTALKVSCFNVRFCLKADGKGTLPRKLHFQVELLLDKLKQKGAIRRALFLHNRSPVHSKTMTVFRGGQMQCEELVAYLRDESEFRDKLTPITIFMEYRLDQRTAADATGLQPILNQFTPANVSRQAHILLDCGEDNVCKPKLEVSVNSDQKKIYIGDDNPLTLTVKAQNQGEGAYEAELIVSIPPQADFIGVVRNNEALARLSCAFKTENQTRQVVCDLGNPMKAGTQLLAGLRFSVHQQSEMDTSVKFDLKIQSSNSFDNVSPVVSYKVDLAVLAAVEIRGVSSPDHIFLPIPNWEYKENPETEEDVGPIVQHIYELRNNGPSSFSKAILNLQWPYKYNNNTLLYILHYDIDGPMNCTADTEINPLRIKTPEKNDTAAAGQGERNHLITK
Sequence of purified murine αvβ3 integrin (P43406 887-1044): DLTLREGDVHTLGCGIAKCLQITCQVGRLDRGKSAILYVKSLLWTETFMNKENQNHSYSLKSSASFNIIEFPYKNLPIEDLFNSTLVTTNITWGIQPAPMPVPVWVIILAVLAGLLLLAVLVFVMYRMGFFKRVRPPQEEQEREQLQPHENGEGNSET
Sequence of purified murine αvβ3 integrin (O54890 26-787): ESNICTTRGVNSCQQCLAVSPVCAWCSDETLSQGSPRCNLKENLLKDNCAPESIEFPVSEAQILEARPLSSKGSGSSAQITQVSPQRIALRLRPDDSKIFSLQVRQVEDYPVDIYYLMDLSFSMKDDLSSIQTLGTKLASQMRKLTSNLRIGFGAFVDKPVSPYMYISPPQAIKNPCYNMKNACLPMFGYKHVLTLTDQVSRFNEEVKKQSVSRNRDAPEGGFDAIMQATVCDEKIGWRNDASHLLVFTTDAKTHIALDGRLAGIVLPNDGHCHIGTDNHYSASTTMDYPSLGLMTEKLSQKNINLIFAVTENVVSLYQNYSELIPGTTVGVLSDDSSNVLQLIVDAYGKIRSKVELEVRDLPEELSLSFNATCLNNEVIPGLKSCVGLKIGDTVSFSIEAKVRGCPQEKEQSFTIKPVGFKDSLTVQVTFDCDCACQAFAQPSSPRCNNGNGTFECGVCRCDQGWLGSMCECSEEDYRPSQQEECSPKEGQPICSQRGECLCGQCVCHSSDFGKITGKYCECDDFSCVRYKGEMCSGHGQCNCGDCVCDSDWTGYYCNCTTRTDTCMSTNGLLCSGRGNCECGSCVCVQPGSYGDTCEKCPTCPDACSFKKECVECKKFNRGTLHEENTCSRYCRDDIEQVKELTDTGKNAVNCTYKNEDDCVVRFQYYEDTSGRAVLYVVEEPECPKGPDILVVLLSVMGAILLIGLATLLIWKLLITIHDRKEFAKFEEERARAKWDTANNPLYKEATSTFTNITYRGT

[6] = cited from earlier work
[7] = ovariectomized monkeys; cited from earlier work
murine B16F10 melanoma = assay: lung metastasis in the murine B16F10 melanoma prevention model; format: in vivo, B6D2F1 hybrid female mice; details: for total tumor colony number on lung surface: Veh 90±5, mean ± SEM
In short: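 6-week-old B6D2F1 females got 1.5×10⁵ B16F10 cells (cultured in DMEM/10% FBS) by i.v. tail vein. Necropsy ~2 weeks. Surface colonies counted across five lung regions; formalin-fixed frontal H&E sections for tumor area. Mean ± SEM; ANOVA/Tukey or t-test; Fisher's PLSD for area.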

human integrin αIIbβ3 = assay: cell adhesion assay, HeK293 overexpressing αIIbβ3 to fibrinogen; format: cell-based; details: relative to αvβ3-mediated adhesion
In short: as §1

[8] = cited from earlier work; remark: listed apart in the source
[9] = ovariectomized rats; cited from earlier work
[10] = target: T1, purified rat αvβ3 integrin (Rattus norvegicus, UniProt F1LZX9+Q8R2H2); assay: 3H-MK-0429 binding assay with purified receptor
T1 sequence (F1LZX9 31-1043): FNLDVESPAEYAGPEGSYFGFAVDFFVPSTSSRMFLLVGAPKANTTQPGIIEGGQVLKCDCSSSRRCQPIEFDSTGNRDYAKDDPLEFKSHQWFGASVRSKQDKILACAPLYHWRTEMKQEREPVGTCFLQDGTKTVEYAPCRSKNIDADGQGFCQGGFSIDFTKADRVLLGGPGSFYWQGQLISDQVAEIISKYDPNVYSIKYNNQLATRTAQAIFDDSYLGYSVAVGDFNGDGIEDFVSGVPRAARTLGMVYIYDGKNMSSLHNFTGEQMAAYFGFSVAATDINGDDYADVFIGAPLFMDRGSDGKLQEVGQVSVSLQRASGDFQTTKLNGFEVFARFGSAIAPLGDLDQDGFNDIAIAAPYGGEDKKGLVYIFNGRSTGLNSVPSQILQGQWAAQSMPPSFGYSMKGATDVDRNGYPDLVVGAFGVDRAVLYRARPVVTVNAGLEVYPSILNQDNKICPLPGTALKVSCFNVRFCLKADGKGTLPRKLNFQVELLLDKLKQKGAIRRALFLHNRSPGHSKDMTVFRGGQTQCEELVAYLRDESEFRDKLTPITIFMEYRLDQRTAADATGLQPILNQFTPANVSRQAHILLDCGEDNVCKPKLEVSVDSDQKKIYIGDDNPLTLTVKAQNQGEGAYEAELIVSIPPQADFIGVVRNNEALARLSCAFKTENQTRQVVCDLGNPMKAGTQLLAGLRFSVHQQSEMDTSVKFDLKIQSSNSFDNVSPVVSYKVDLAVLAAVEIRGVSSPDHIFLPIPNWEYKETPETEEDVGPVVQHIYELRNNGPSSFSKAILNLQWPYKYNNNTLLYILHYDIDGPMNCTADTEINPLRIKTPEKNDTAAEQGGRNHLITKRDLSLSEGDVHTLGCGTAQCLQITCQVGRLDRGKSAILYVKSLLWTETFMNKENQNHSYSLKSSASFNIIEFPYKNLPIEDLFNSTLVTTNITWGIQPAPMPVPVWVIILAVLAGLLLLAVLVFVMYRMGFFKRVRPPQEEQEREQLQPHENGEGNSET
T1 sequence (Q8R2H2 26-787): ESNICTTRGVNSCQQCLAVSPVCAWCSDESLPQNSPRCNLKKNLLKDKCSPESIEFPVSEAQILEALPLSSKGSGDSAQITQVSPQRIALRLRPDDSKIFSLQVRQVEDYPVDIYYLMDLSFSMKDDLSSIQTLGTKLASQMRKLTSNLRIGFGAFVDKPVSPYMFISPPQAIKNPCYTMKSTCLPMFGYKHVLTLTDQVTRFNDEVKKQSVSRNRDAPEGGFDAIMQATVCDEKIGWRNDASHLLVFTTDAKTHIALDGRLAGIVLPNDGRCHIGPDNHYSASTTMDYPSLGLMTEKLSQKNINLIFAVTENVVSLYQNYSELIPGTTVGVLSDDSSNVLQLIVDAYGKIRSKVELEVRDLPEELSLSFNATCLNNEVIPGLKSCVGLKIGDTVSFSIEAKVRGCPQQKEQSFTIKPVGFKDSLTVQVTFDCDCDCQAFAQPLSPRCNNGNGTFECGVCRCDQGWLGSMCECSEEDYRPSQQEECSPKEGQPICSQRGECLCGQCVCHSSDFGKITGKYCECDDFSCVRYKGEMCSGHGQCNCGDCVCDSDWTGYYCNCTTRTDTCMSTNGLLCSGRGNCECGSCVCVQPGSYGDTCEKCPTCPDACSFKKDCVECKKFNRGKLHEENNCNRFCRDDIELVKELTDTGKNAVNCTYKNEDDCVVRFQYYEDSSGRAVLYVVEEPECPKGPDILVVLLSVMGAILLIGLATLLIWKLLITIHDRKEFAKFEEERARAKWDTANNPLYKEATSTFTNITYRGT

[11] = tested on: osteoclastic bone resorption; details: read-out: IC50, inhibition of osteoclastic bone resorption; in vitro; cited from earlier work
human integrin αvβ3 = human integrin αvβ3 (Homo sapiens, UniProt P05106+P06756); assay: cell adhesion assay, HeK293-αvβ3 cells to vitronectin; format: cell-based
Sequence of human integrin αvβ3 (P06756 891-1048): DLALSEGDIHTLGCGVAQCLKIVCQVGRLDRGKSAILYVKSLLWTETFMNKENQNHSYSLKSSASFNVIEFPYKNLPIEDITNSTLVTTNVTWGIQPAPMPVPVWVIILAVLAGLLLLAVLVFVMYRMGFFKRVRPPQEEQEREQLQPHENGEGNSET
Sequence of human integrin αvβ3 (P05106 27-788): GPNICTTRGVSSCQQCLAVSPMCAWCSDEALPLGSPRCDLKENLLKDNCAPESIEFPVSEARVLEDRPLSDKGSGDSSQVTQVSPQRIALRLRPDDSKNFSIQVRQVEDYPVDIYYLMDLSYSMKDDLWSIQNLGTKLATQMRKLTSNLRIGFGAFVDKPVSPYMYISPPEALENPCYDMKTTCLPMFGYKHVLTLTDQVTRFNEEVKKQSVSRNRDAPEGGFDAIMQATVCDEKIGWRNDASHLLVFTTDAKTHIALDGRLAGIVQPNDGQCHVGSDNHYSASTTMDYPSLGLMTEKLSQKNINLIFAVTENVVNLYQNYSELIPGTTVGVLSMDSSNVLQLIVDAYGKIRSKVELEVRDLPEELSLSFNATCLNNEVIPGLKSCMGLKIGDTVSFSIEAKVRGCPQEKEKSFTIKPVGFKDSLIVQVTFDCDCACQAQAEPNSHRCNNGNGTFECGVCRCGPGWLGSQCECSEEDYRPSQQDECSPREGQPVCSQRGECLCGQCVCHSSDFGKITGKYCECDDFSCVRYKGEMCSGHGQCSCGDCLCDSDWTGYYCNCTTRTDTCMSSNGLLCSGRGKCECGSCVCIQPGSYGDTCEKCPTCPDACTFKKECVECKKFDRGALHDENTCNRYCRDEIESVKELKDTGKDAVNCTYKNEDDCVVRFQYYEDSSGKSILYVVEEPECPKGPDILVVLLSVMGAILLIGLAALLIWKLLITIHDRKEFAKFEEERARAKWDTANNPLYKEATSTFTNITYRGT
Sequence of human integrin αvβ3 (P06756 31-889): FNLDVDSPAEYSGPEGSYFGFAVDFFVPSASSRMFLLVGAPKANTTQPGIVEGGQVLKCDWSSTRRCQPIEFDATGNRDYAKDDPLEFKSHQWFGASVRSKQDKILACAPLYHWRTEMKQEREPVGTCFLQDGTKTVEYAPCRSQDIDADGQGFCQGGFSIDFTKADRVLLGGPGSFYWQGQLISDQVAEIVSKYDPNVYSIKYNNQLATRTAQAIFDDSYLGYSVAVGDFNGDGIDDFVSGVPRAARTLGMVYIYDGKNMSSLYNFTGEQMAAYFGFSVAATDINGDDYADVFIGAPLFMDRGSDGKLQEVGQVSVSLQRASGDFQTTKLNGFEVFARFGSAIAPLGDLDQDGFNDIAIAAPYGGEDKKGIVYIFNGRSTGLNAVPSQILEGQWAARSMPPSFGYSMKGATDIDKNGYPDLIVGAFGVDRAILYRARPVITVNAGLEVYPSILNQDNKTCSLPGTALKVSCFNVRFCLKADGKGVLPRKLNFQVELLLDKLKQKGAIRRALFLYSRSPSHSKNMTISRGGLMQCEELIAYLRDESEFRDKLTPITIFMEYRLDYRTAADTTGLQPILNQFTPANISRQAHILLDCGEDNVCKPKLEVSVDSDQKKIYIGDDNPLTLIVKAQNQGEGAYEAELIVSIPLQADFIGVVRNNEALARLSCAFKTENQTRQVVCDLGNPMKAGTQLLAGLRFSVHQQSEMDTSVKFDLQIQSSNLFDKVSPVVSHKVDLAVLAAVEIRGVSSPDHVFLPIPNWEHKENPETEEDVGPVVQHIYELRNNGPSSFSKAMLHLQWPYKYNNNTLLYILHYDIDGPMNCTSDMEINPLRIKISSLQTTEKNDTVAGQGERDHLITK
In short: as §1

[12] = target: purified human αvβ3 integrin (Homo sapiens, UniProt P05106+P06756); assay: 3H-MK-0429 binding assay with purified receptor
Sequence of purified human αvβ3 integrin (P05106 27-788): as the sequence (P05106 27-788) above
Sequence of purified human αvβ3 integrin (P06756 31-889): as the sequence (P06756 31-889) above
Sequence of purified human αvβ3 integrin (P06756 891-1048): as the sequence (P06756 891-1048) above

human integrin α5β1 = assay: cell adhesion assay, HeK293 overexpressing α5β1 to fibronectin; format: cell-based; details: relative to αvβ3-mediated adhesion
In short: as §1

metastatic melanoma [13] = details: 8 mg/kg once weekly, i.v.; stage IV metastatic melanoma; cited from earlier work
[14] = 300 mg/kg, p.o., b.i.d., day 11

For Cilengitide [reference compound], the half-life [1] is listed as 2 to 4 h and the “clinical efficacy as single-agent therapy for advanced melanoma” value (metastatic melanoma [2]) is listed as “minimal clinical efficacy”.

In the case of COc1ccc([C@H](CC(=O)O)N2CCN(CCCc3ccc4c(n3)NCCC4)C2=O)cn1 [MK-0429, 3(S)-(6-methoxypyridin-3-yl)-3-[2-oxo-3-[3-(5,6,7,8-tetrahydro-[1,8]-naphthyridin-2-yl)propyl]imidazolidin-1-yl] propionic acid], the “effect on body weight” value [3] is reported as “no significant weight loss”, the “reduction of visible metastatic colonies counted on the ex vivo lung surface” value ([4]; 300 mg/kg twice daily for two weeks, p<0.05 vs. Veh) is reported as 32% and the “decrease of metastasis in the lungs, ex vivo bioluminescence, vs vehicle” value ([4]; 300 mg/kg, p.o., b.i.d.) is reported as ~ 40%. For the same molecule, the “ex vivo lung tumor burden (bioluminescence)” value ([4]; 300 mg/kg, p.o., b.i.d., Veh 118.1±27.1, not statistically significant) was 69.9±5.9 ×10^5 photons/sec, the “reduction of melanoma burden in the ventral lung (bioluminescence) vs vehicle” value ([4]; 300 mg/kg, p.o., b.i.d., day 8) was 38% and the “reduction of tumor metastases in the dorsal lung (bioluminescence) vs vehicle” value (shortened to “reduction of tumor metastases”) ([4]; 300 mg/kg, p.o., b.i.d., day 8) was 15%. For the same molecule, the “reduction of melanoma burden in the ventral lung (bioluminescence) vs vehicle” value [4, 14] was 37%, the “reduction of tumor metastases” value [4, 14] was 54% and the “reduction of tumor metastases” value ([4]; 300 mg/kg, p.o., b.i.d., day 15, p=0.0561 vs. Veh) was 38%. The “fold less potent in blocking adhesion of HeK293-αvβ5 to vitronectin” value (human integrin αvβ5) was ~ 100 fold, the Kd [5] was 560 ± 70 pM and the “bone resorption marker urinary N-telopeptide” value ([6]; 200 and 1,600 mg orally, twice daily for four weeks) was “significantly decreased”. The tolerability ([6]; up to 1,600 mg twice daily for four weeks) was “well tolerated at this high dose; also recorded: well tolerated and without serious adverse events”, the bone mass [7] was “increases bone mass” and the bone turnover [7] was “significantly reduces bone turnover”. The “reduction of tumor colony number vs vehicle” value (murine B16F10 melanoma; 100 mg/kg, p.o., b.i.d.) was 64%, the “total tumor colony number on lung surface” value (murine B16F10 melanoma; 100 mg/kg, p.o., b.i.d.) was 33±6 and the “total tumor area in lung sections (H&E)” value (murine B16F10 melanoma; 300 mg/kg, b.i.d., Veh 11.1±0.4, n=5/group) was 5.0±0.7 mm^2. The “reduction of tumor colony number vs vehicle” value (murine B16F10 melanoma; 300 mg/kg, p.o., b.i.d.) was 57%, the “total tumor colony number on lung surface” value (murine B16F10 melanoma; 300 mg/kg, p.o., b.i.d.) was 39±9 and the “reduction of melanoma colonies in all lung regions” value (murine B16F10 melanoma; 100 and 300 mg/kg, p.o., b.i.d., five lung regions) was 53–68%. The “fold less active in blocking adhesion mediated by αIIbβ3 to fibrinogen” value (human integrin αIIbβ3) was > 1,000 fold, the “bone mineral density at the spine and hip compared to placebo” value ([8]; 100 or 400 mg once daily, or 200 mg twice daily for 12 months) was “significant increase” and the tolerability ([8]; postmenopausal women with osteoporosis) was “well tolerated and without serious adverse events”. The bone mass [9] was “increases bone mass”, the bone turnover [9] was “significantly reduces bone turnover” and the Kd [10] was 1230 ± 110 pM. The IC50 [11] was 12200 ± 4500 pM, the IC50 (human integrin αvβ3) was 580 ± 300 pM and the Kd [12] was 330 ± 40 pM. For the same molecule, the “fold less active in blocking adhesion mediated by α5β1 to fibronectin” value (human integrin α5β1) was > 1,000 fold.

For O=P1(N(CCCl)CCCl)NCCCO1 (stereo not drawn) [Cyclophosphamide, cyclophosphamide, reference compound], the “reduction of tumor colony number vs vehicle” value (murine B16F10 melanoma; 300 mg/kg, i.p., q.d.) was 99%.

B1: etaracizumab: monoclonal antibody against αvβ3 (antibody, chains of the INN, looked up, V domains shown)
VH: QVQLVESGGGVVQPGRSLRLSCAASGFTFSSYDMSWVRQAPGKGLEWVAKVSSGGGSTYYLDTVQGRFTISRDNSKNTLYLQMNSLRAEDTAVYYCARHLHGSFASWGQGTTVTVSS
VL: EIVLTQSPATLSLSPGERATLSCQASQSISNFLHWYQQRPGQAPRLLIRYRSQSISGIPARFSGSGSGTDFTLTISSLEPEDFAVYYCQQSGSWPLTFGGGTKVEIK
In the case of B1, the half-life [1] is listed as “a few days” and the “median survival rate, alone vs in combination with dacarbazine” value (metastatic melanoma [13]) is listed as “not different”.
